Results published in ChEMBL document CHEMBL1145035, “Design of selective peptidomimetic agonists for the human orphan receptor BRS-3” (J Med Chem, 2003).
Calls of active or inactive are those of the source. The calls are words filed in the database; no cut-off is given here. Square brackets hold non-standard residues; d marks the D form. Peptide text beside a SMILES is read from it. * marks the point of attachment. NHPhenethyl = c1ccc(CCN*)cc1; Nle = CCCC[C@H](N)C(=O)O; PhAc = O=C(Cc1ccccc1)*; βAla = NCCC(=O)O

Legend:
[1] = molecular target: T1, Neuromedin-B receptor (Homo sapiens, UniProt P28336); assay: Effective concentration required against nueromedin B receptor (NMB-R) in CHO cells by using FLIPR assay.; type: functional, cell-based
Method in brief: (§1)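 Intracellular Ca2+ mobilization was read by FLIPR in CHO cells transfected with the human receptor. NMB was the reference for NMB-R and GRP for GRP-R. EC50 values (±SEM) come from independent concentration–response curves, 4 to 30 per compound depending on the series.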
Target sequence in this assay (P28336 whole entry, looked up): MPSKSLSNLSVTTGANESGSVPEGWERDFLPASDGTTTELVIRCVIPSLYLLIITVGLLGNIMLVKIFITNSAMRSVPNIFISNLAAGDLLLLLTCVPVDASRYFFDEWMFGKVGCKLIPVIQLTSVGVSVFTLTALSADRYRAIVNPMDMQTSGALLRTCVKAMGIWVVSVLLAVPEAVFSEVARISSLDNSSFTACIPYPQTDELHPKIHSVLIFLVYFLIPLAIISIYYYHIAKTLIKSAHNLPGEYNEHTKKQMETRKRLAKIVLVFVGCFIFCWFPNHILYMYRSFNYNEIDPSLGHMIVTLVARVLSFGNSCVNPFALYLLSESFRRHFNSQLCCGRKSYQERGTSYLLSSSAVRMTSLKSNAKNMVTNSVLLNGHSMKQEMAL

[2] = molecular target: T2, Gastrin-releasing peptide receptor (Homo sapiens, UniProt P30550); assay: Effective concentration required against gastrin releasing peptide receptor (GRP-R) in CHO cells by using FLIPR assay.; type: functional, cell-based; method in brief: as §1
Target sequence in this assay (P30550 whole entry, looked up): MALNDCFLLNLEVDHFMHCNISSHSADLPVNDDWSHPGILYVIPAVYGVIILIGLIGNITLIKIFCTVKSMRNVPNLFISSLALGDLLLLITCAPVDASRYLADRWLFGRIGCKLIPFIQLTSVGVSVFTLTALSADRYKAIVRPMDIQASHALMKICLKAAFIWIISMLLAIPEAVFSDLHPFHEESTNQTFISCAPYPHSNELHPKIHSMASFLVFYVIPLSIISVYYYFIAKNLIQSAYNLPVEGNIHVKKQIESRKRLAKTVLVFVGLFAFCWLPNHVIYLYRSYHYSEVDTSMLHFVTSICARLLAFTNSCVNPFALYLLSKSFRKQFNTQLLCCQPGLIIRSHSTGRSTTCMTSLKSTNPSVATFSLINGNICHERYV

[3] = Emax
[4] = molecular target: T3, Bombesin receptor subtype-3 (Homo sapiens, UniProt P32247); assay: Effective concentration required against human bombesin receptor 3 (BRS-3) in CHO cells by using FLIPR assay.; type: functional, cell-based
T3 sequence (P32247 whole entry): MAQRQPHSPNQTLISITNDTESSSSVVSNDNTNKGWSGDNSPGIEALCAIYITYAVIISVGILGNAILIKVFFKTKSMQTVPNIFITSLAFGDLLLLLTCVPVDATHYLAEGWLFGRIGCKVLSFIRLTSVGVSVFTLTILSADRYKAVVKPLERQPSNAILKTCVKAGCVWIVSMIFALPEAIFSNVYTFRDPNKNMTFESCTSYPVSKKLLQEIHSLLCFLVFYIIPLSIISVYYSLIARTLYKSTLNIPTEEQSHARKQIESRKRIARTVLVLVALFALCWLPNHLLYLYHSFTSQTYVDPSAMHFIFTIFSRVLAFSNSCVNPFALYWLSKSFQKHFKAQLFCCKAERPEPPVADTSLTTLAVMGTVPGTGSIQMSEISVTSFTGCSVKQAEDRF

[5] = molecular target: T1, Neuromedin-B receptor; assay: (§2) Effective concentration required against nueromedin B receptor (NMB-R) in CHO cells by using FLIPR assay; type: functional, cell-based
Target sequence in this assay (P28336 whole entry): as the sequence (P28336 whole entry, looked up) above

[6] = molecular target: T1, Neuromedin-B receptor; assay: as §2; type: functional, cell-based; method in brief: as §1; remark: listed apart in the source
Target sequence in this assay (P28336 whole entry): as the sequence (P28336 whole entry, looked up) above

[7] = molecular target: T2, Gastrin-releasing peptide receptor; assay: Effective concentration required against gastrin releasing peptide receptor (GRP-R) in CHO cells by using FLIPR assay; type: functional, cell-based
Target sequence in this assay (P30550 whole entry): as the sequence (P30550 whole entry, looked up) above

Compound | NA [1] | NA [2] | Emax [3] | EC50 [4] | EC50 [5] | EC50 [6] | EC50 [7]
C[C@H](NCc1ccccc1)C(=O)N[C@@H](Cc1c[nH]c2ccccc12)C(=O)NCCc1ccccc1 | inactive | inactive | 86 | 46 nM |  |  | 
C[C@H](NC(=O)Cc1cc2ccccc2[nH]1)C(=O)N[C@@H](Cc1c[nH]c2ccccc12)C(=O)NCCc1ccccc1 | inactive | inactive | 69 | 79 nM |  |  | 
NC(=O)CC[C@H](NC(=O)Cc1cc2ccccc2[nH]1)C(=O)N[C@@H](Cc1c[nH]c2ccccc12)C(=O)NCCc1ccccc1 | inactive | inactive | 82 |  |  |  | 
O=C(N/N=C/c1ccc(Cl)cc1)NC(Cc1c[nH]c2ccccc12)C(=O)NCCc1ccccc1 (centres undefined) | inactive | inactive | 78 | 2700 nM |  |  | 
O=C(CNCCc1ccccc1)NC(Cc1c[nH]c2ccccc12)C(=O)NCCc1ccccc1 (centres undefined) | inactive | inactive | 92 |  |  |  | 
CCCC[C@H](NC(=O)[C@H](Cc1ccccc1)NC(=O)[C@H](Cc1cnc[nH]1)NC(=O)CCNC(=O)[C@@H](NC(=O)[C@H](C)NC(=O)[C@H](Cc1c[nH]c2ccccc12)NC(=O)[C@H](CCC(N)=O)NC(=O)[C@H](N)Cc1ccc(O)cc1)C(C)C)C(N)=O (H-[dY]QWAV[βAla]HF[Nle]-NH2) |  |  |  | 151 nM | 310 nM |  | 
NC(=O)CC[C@H](NC(=O)Cc1ccccc1)C(=O)N[C@@H](Cc1c[nH]c2ccccc12)C(=O)NCCc1ccccc1 (PhAc-Gln-Trp-NHPhenethyl) |  |  | 38 | 1200 nM |  | 15000 nM | 19100 nM
C[C@H](NC(=O)CC1NCCc2ccccc21)C(=O)N[C@@H](Cc1c[nH]c2ccccc12)C(=O)NCCc1ccccc1 (some centres undefined) | inactive | inactive | 69 | 310 nM |  |  | 
O=C(Cc1ccccc1)NNC(=O)NC(Cc1c[nH]c2ccccc12)C(=O)NCCc1ccccc1 (centres undefined) | inactive | inactive | 86 |  |  |  | 
O=C(CN1CCN(Cc2ccccc2)CC1)NC(Cc1c[nH]c2ccccc12)C(=O)NCCc1ccccc1 (centres undefined) | inactive | inactive | 90 | 70 nM |  |  | 
NC(=O)CC[C@H](NC(=O)CCc1ccc(Cl)cc1)C(=O)N[C@@H](Cc1c[nH]c2ccccc12)C(=O)NCCc1ccccc1 | inactive | inactive | 68 | 230 nM |  |  | 
C[C@H](NCc1ccc(Cl)cc1)C(=O)N[C@@H](Cc1c[nH]c2ccccc12)C(=O)NCCc1ccccc1 | inactive | inactive | 83 | 4 nM |  |  | 
O=C(CC1NCCc2ccccc21)NNC(=O)NC(Cc1c[nH]c2ccccc12)C(=O)NCCc1ccccc1 (centres undefined) | inactive | inactive | 95 | 9.3 nM |  |  | 
O=C(Cc1cccnc1)NNC(=O)NC(Cc1c[nH]c2ccccc12)C(=O)NCCc1ccccc1 (centres undefined) | inactive | inactive | 102 | 1.4 nM |  |  | 
O=C(Cc1cc2ccccc2[nH]1)NNC(=O)NC(Cc1c[nH]c2ccccc12)C(=O)NCCc1ccccc1 (centres undefined) | inactive | inactive | 84 |  |  |  | 
C[C@H](NC(=O)Cc1ccccc1)C(=O)N[C@@H](Cc1c[nH]c2ccccc12)C(=O)NCCc1ccccc1 (PhAc-Ala-Trp-NHPhenethyl) | inactive | inactive | 71 | 2.1 nM |  |  | 
C[C@H](NC(=O)CCc1ccc(Cl)cc1)C(=O)N[C@@H](Cc1c[nH]c2ccccc12)C(=O)NCCc1ccccc1 | inactive | inactive | 30 | 6400 nM |  |  | 
O=C(N/N=C/c1ccc(-c2cccs2)cc1)NC(Cc1c[nH]c2ccccc12)C(=O)NCCc1ccccc1 (centres undefined) | inactive | inactive | 58 | 7900 nM |  |  | 

Compound | NA [1] | NA [2] | Emax [3] | EC50 [4] | EC50 [5] | EC50 [6] | EC50 [7]
O=C(N/N=C/c1ccco1)NC(Cc1c[nH]c2ccccc12)C(=O)NCCc1ccccc1 (centres undefined) | inactive | inactive | 94 | 1.5 nM |  |  | 
NC(=O)CC[C@H](NC(=O)[C@H](N)Cc1ccccc1)C(=O)N[C@@H](Cc1c[nH]c2ccccc12)C(=O)NCCc1ccccc1 | inactive | inactive |  | 710 nM |  |  | 
NC(=O)CC[C@H](NC(=O)Cc1ccc(Cl)cc1)C(=O)N[C@@H](Cc1c[nH]c2ccccc12)C(=O)NCCc1ccccc1 |  |  | 62 | 1400 nM |  | 18500 nM | 12200 nM
CSCC[C@H](NC(=O)[C@H](Cc1ccccc1)NC(=O)[C@H](Cc1cnc[nH]1)NC(=O)CNC(=O)[C@@H](NC(=O)[C@H](C)NC(=O)[C@H](Cc1c[nH]c2ccccc12)NC(=O)[C@H](CC(C)C)NC(=O)[C@H](CC(N)=O)NC(=O)CN)[C@@H](C)O)C(N)=O |  |  |  | 4500 nM |  | 120 nM | 41 nM
O=C(CC1NCCc2ccccc21)NNC(=O)N[C@H](Cc1c[nH]c2ccccc12)C(=O)NCCc1ccccc1 (some centres undefined) | inactive | inactive | 91 | 19 nM |  |  | 
C[C@H](NC(=O)Cc1ccc(Cl)cc1)C(=O)N[C@@H](Cc1c[nH]c2ccccc12)C(=O)NCCc1ccccc1 | inactive | inactive | 75 | 140 nM |  |  | 
O=C(CNCc1ccccc1)NC(Cc1c[nH]c2ccccc12)C(=O)NCCc1ccccc1 (centres undefined) | inactive | inactive | 87 |  |  |  | 
C[C@H](NC(=O)Cc1cccnc1)C(=O)N[C@@H](Cc1c[nH]c2ccccc12)C(=O)NCCc1ccccc1 | inactive | inactive | 74 |  |  |  | 
O=C(CNCc1ccc(Cl)cc1)NC(Cc1c[nH]c2ccccc12)C(=O)NCCc1ccccc1 (centres undefined) | inactive | inactive | 81 |  |  |  | 
C[C@H](NC(=O)Cc1ccc2c(c1)OCO2)C(=O)N[C@@H](Cc1c[nH]c2ccccc12)C(=O)NCCc1ccccc1 | inactive | inactive | 75 | 7.8 nM |  |  | 
O=C(NNCc1ccc(Cl)cc1)NC(Cc1c[nH]c2ccccc12)C(=O)NCCc1ccccc1 (centres undefined) | inactive | inactive | 83 | 6 nM |  |  | 
O=C(Cc1ccc(Cl)cc1)NNC(=O)NC(Cc1c[nH]c2ccccc12)C(=O)NCCc1ccccc1 (centres undefined) | inactive | inactive | 89 |  |  |  | 
O=C(CN1CCC(Cc2ccccc2)CC1)NC(Cc1c[nH]c2ccccc12)C(=O)NCCc1ccccc1 (centres undefined) | inactive | inactive | 84 | 30 nM |  |  | 
C[C@H](NCCc1ccccc1)C(=O)N[C@@H](Cc1c[nH]c2ccccc12)C(=O)NCCc1ccccc1 | inactive | inactive | 82 |  |  |  | 
O=C(NNCc1ccccc1)NC(Cc1c[nH]c2ccccc12)C(=O)NCCc1ccccc1 (centres undefined) | inactive | inactive | 81 | 15 nM |  |  | 
O=C(NNCc1ccco1)NC(Cc1c[nH]c2ccccc12)C(=O)NCCc1ccccc1 (centres undefined) | inactive | inactive | 96 | 24 nM |  |  | 
O=C(CNCc1cccnc1)NC(Cc1c[nH]c2ccccc12)C(=O)NCCc1ccccc1 (centres undefined) | inactive | inactive | 82 |  |  |  | 
CSCC[C@H](NC(=O)[C@H](CC(C)C)NC(=O)[C@H](Cc1c[nH]cn1)NC(=O)CNC(=O)[C@@H](NC(=O)[C@H](C)NC(=O)[C@H](Cc1c[nH]c2ccccc12)NC(=O)[C@H](Cc1c[nH]cn1)NC(=O)[C@H](CC(N)=O)NC(=O)CNC(=O)[C@H](CCCN=C(N)N)NC(=O)[C@@H]1CCCN1C(=O)[C@H](Cc1ccc(O)cc1)NC(=O)[C@H](CCSC)NC(=O)[C@H](CCCCN)NC(=O)[C@@H](NC(=O)[C@H](CC(C)C)NC(=O)[C@@H](NC(=O)[C@@H](NC(=O)CNC(=O)CNC(=O)CNC(=O)[C@H](C)NC(=O)[C@@H]1CCCN1C(=O)[C@H](CC(C)C)NC(=O)[C@@H]1CCCN1C(=O)[C@@H](N)C(C)C)[C@@H](C)O)C(C)C)[C@@H](C)O)C(C)C)C(N)=O |  |  |  | 6400 nM |  | 3200 nM | 34 nM
